# Reference: ChEMBL document CHEMBL5303300, “EUbOPEN Chemogenomics Library - Multiplex” (2023)
# Several values for one entry are separate records, joined by “and”; a condition that tells them apart may be missing. Equal entries are not always repeated.
# How the values were obtained:
# Type in all cases: toxicity, cell-based
# Fibroblast = experiment: Multiplex assay against human fibroblast; settings: number of replicates 2
# Outline: (§1)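 Per cents of healthy-nucleus cells form the tubulin, mitochondrial-mass and membrane-permeability phenotype values. Live cells were stained at seeding with Hoechst33342, BioTracker Green Microtubule Cytoskeleton Dye, MitoTracker Red and Annexin V Alexa Fluor 680. After compound addition they were imaged on a CQ1 microscope at 37°C and 5% CO2, and CellPathfinder machine-learning gating split them into Hoechst high-intensity objects or normal cells, normal cells into healthy, pyknosed or fragmented nuclei, and pyknosed cells into mitotic or apoptotic.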
# HEK-293T = experiment: Multiplex assay against HEK293T; settings: human, number of replicates 2; outline: as §1
# U2OS = experiment: Multiplex assay against U2OS; settings: human, number of replicates 2; outline: as §1
# [1] = 12 h, 1 µM, compound concentration 1 uM
# [2] = 12 h, 10 µM, compound concentration 10 uM
# [3] = 24 h, 1 µM, compound concentration 1 uM
# [4] = 24 h, 10 µM, compound concentration 10 uM
# [5] = 48 h, 1 µM, compound concentration 1 uM
# [6] = 48 h, 10 µM, compound concentration 10 uM
structure (smiles),measurement,setting,value
COc1cc2nc(-c3cc(F)ccc3O)nc(N[C@@H]3CNC[C@H]3C(C)(C)O)c2cc1OC.Cl.Cl,Population Apoptotic (%),Fibroblast; [1],35% and 34%
same,Population Healthy Nuclei (%),Fibroblast; [1],60% and 58%
same,Population Hoechst High Intensity Objects (%),Fibroblast; [1],0%
same,Population Membrane Permeable-Phenotype (%),Fibroblast; [1],11% and 9%
same,Population Mitochondria Different-Phenotype (%),Fibroblast; [1],0% and 2%
same,Population Mitotic Cells (%),Fibroblast; [1],65%
same,Population Normal (%),Fibroblast; [1],100%
same,Population Pyknosed Nuclei (%),Fibroblast; [1],33% and 24%
same,Population Tubulin-Different-Phenotype (%),Fibroblast; [1],48% and 46%
same,Total Cell Count,Fibroblast; [1],178 and 189
same,Population Apoptotic (%),Fibroblast; [2],72% and 73%
same,Population Healthy Nuclei (%),Fibroblast; [2],8% and 16%
same,Population Hoechst High Intensity Objects (%),Fibroblast; [2],0%
same,Population Mitochondria Different-Phenotype (%),Fibroblast; [2],26% and 25%
same,Population Mitotic Cells (%),Fibroblast; [2],27% and 26%
same,Population Normal (%),Fibroblast; [2],99% and 100%
same,Population Pyknosed Nuclei (%),Fibroblast; [2],85% and 67%
same,Population Tubulin-Different-Phenotype (%),Fibroblast; [2],86% and 67%
same,Total Cell Count,Fibroblast; [2],170 and 187
same,Population Apoptotic (%),Fibroblast; [3],44% and 53%
same,Population Fragmented Nuclei (%),Fibroblast; [3],15% and 17%
same,Population Healthy Nuclei (%),Fibroblast; [3],63% and 65%
same,Population Hoechst High Intensity Objects (%),Fibroblast; [3],0%
same,Population Membrane Permeable-Phenotype (%),Fibroblast; [3],4% and 1%
same,Population Mitochondria Different-Phenotype (%),Fibroblast; [3],0% and 3%
same,Population Mitotic Cells (%),Fibroblast; [3],55% and 46%
same,Population Normal (%),Fibroblast; [3],99% and 100%
same,Population Pyknosed Nuclei (%),Fibroblast; [3],21% and 17%
same,Population Tubulin-Different-Phenotype (%),Fibroblast; [3],26% and 37%
same,Total Cell Count,Fibroblast; [3],211 and 188
same,Population Apoptotic (%),Fibroblast; [4],87% and 93%
same,Population Healthy Nuclei (%),Fibroblast; [4],1% and 2%
same,Population Hoechst High Intensity Objects (%),Fibroblast; [4],0%
same,Population Membrane Permeable-Phenotype (%),Fibroblast; [4],50% and 25%
same,Population Mitochondria Different-Phenotype (%),Fibroblast; [4],0% and 25%
same,Population Mitotic Cells (%),Fibroblast; [4],12% and 6%
same,Population Normal (%),Fibroblast; [4],100%
same,Population Pyknosed Nuclei (%),Fibroblast; [4],92% and 80%
same,Population Tubulin-Different-Phenotype (%),Fibroblast; [4],50%
same,Total Cell Count,Fibroblast; [4],168
same,Population Apoptotic (%),Fibroblast; [5],59% and 75%
same,Population Fragmented Nuclei (%),Fibroblast; [5],13% and 17%
same,Population Healthy Nuclei (%),Fibroblast; [5],75% and 70%
same,Population Hoechst High Intensity Objects (%),Fibroblast; [5],0%
same,Population Membrane Permeable-Phenotype (%),Fibroblast; [5],4% and 1%
same,Population Mitochondria Different-Phenotype (%),Fibroblast; [5],1% and 0%
same,Population Mitotic Cells (%),Fibroblast; [5],40% and 25%
same,Population Normal (%),Fibroblast; [5],100%
same,Population Pyknosed Nuclei (%),Fibroblast; [5],10% and 12%
same,Population Tubulin-Different-Phenotype (%),Fibroblast; [5],27% and 11%
same,Total Cell Count,Fibroblast; [5],201 and 191
same,Population Apoptotic (%),Fibroblast; [6],94% and 92%
same,Population Fragmented Nuclei (%),Fibroblast; [6],18% and 9%
same,Population Healthy Nuclei (%),Fibroblast; [6],3% and 4%
same,Population Hoechst High Intensity Objects (%),Fibroblast; [6],0%
same,Population Membrane Permeable-Phenotype (%),Fibroblast; [6],33% and 42%
same,Population Mitochondria Different-Phenotype (%),Fibroblast; [6],0%
same,Population Mitotic Cells (%),Fibroblast; [6],5% and 7%
same,Population Normal (%),Fibroblast; [6],100% and 99%
same,Population Pyknosed Nuclei (%),Fibroblast; [6],77% and 85%
same,Population Tubulin-Different-Phenotype (%),Fibroblast; [6],33% and 85%
same,Total Cell Count,Fibroblast; [6],171 and 162
same,Population Apoptotic (%),HEK-293T; [1],40% and 65%
same,Population Fragmented Nuclei (%),HEK-293T; [1],4% and 3%
same,Population Healthy Nuclei (%),HEK-293T; [1],86% and 83%
same,Population Hoechst High Intensity Objects (%),HEK-293T; [1],6% and 5%
same,Population Membrane Permeable-Phenotype (%),HEK-293T; [1],4% and 3%
same,Population Mitochondria Different-Phenotype (%),HEK-293T; [1],24% and 25%
same,Population Mitotic Cells (%),HEK-293T; [1],59% and 34%
same,Population Normal (%),HEK-293T; [1],93% and 94%
same,Population Pyknosed Nuclei (%),HEK-293T; [1],9% and 13%
same,Population Tubulin-Different-Phenotype (%),HEK-293T; [1],78%
same,Total Cell Count,HEK-293T; [1],681 and 543
same,Population Apoptotic (%),HEK-293T; [2],78% and 80%
same,Population Fragmented Nuclei (%),HEK-293T; [2],2%
same,Population Healthy Nuclei (%),HEK-293T; [2],62% and 61%
same,Population Hoechst High Intensity Objects (%),HEK-293T; [2],7% and 8%
same,Population Membrane Permeable-Phenotype (%),HEK-293T; [2],4% and 2%
same,Population Mitochondria Different-Phenotype (%),HEK-293T; [2],82% and 75%
same,Population Mitotic Cells (%),HEK-293T; [2],21% and 19%
same,Population Normal (%),HEK-293T; [2],92% and 91%
same,Population Pyknosed Nuclei (%),HEK-293T; [2],35%
same,Population Tubulin-Different-Phenotype (%),HEK-293T; [2],97%
same,Total Cell Count,HEK-293T; [2],476 and 483
same,Population Apoptotic (%),HEK-293T; [3],47% and 69%
same,Population Fragmented Nuclei (%),HEK-293T; [3],6%
same,Population Healthy Nuclei (%),HEK-293T; [3],85% and 84%
same,Population Hoechst High Intensity Objects (%),HEK-293T; [3],8% and 9%
same,Population Membrane Permeable-Phenotype (%),HEK-293T; [3],3%
same,Population Mitochondria Different-Phenotype (%),HEK-293T; [3],12% and 17%
same,Population Mitotic Cells (%),HEK-293T; [3],52% and 30%
same,Population Normal (%),HEK-293T; [3],91% and 90%
same,Population Pyknosed Nuclei (%),HEK-293T; [3],7% and 8%
same,Population Tubulin-Different-Phenotype (%),HEK-293T; [3],63% and 68%
same,Total Cell Count,HEK-293T; [3],1032 and 692
same,Population Apoptotic (%),HEK-293T; [4],87% and 80%
same,Population Fragmented Nuclei (%),HEK-293T; [4],4% and 2%
same,Population Healthy Nuclei (%),HEK-293T; [4],50% and 51%
same,Population Hoechst High Intensity Objects (%),HEK-293T; [4],20% and 25%
same,Population Membrane Permeable-Phenotype (%),HEK-293T; [4],6% and 4%
same,Population Mitochondria Different-Phenotype (%),HEK-293T; [4],65% and 68%
same,Population Mitotic Cells (%),HEK-293T; [4],12% and 20%
same,Population Normal (%),HEK-293T; [4],79% and 74%
same,Population Pyknosed Nuclei (%),HEK-293T; [4],45%
same,Population Tubulin-Different-Phenotype (%),HEK-293T; [4],84% and 89%
same,Total Cell Count,HEK-293T; [4],441 and 428
same,Population Apoptotic (%),HEK-293T; [5],22% and 35%
same,Population Fragmented Nuclei (%),HEK-293T; [5],14% and 7%
same,Population Healthy Nuclei (%),HEK-293T; [5],82% and 88%
same,Population Hoechst High Intensity Objects (%),HEK-293T; [5],9% and 11%
same,Population Membrane Permeable-Phenotype (%),HEK-293T; [5],3% and 1%
same,Population Mitochondria Different-Phenotype (%),HEK-293T; [5],1% and 3%
same,Population Mitotic Cells (%),HEK-293T; [5],77% and 64%
same,Population Normal (%),HEK-293T; [5],90% and 88%
same,Population Pyknosed Nuclei (%),HEK-293T; [5],3% and 4%
same,Population Tubulin-Different-Phenotype (%),HEK-293T; [5],26% and 35%
same,Total Cell Count,HEK-293T; [5],2589 and 1346
same,Population Apoptotic (%),HEK-293T; [6],85% and 77%
same,Population Fragmented Nuclei (%),HEK-293T; [6],4% and 3%
same,Population Healthy Nuclei (%),HEK-293T; [6],32% and 30%
same,Population Hoechst High Intensity Objects (%),HEK-293T; [6],21% and 24%
same,Population Membrane Permeable-Phenotype (%),HEK-293T; [6],6% and 5%
same,Population Mitochondria Different-Phenotype (%),HEK-293T; [6],58%
same,Population Mitotic Cells (%),HEK-293T; [6],14% and 22%
same,Population Normal (%),HEK-293T; [6],78% and 75%
same,Population Pyknosed Nuclei (%),HEK-293T; [6],62% and 66%
same,Population Tubulin-Different-Phenotype (%),HEK-293T; [6],82% and 81%
same,Total Cell Count,HEK-293T; [6],411 and 392
same,Population Apoptotic (%),U2OS; [1],100% and 76%
same,Population Healthy Nuclei (%),U2OS; [1],57% and 82%
same,Population Hoechst High Intensity Objects (%),U2OS; [1],0%
same,Population Membrane Permeable-Phenotype (%),U2OS; [1],21% and 13%
same,Population Mitochondria Different-Phenotype (%),U2OS; [1],18% and 27%
same,Population Mitotic Cells (%),U2OS; [1],0% and 23%
same,Population Normal (%),U2OS; [1],100% and 99%
same,Population Pyknosed Nuclei (%),U2OS; [1],17% and 10%
same,Population Tubulin-Different-Phenotype (%),U2OS; [1],46% and 30%
same,Population Apoptotic (%),U2OS; [2],96% and 91%
same,Population Fragmented Nuclei (%),U2OS; [2],14% and 11%
same,Population Healthy Nuclei (%),U2OS; [2],5% and 3%
same,Population Hoechst High Intensity Objects (%),U2OS; [2],0%
same,Population Membrane Permeable-Phenotype (%),U2OS; [2],100%
same,Population Mitochondria Different-Phenotype (%),U2OS; [2],50% and 66%
same,Population Mitotic Cells (%),U2OS; [2],3% and 8%
same,Population Normal (%),U2OS; [2],100%
same,Population Pyknosed Nuclei (%),U2OS; [2],79% and 85%
same,Population Tubulin-Different-Phenotype (%),U2OS; [2],100%
same,Population Apoptotic (%),U2OS; [3],83% and 85%
same,Population Fragmented Nuclei (%),U2OS; [3],23% and 9%
same,Population Healthy Nuclei (%),U2OS; [3],65% and 74%
same,Population Hoechst High Intensity Objects (%),U2OS; [3],0%
same,Population Membrane Permeable-Phenotype (%),U2OS; [3],26% and 12%
same,Population Mitochondria Different-Phenotype (%),U2OS; [3],23% and 34%
same,Population Mitotic Cells (%),U2OS; [3],16% and 14%
same,Population Normal (%),U2OS; [3],100%
same,Population Pyknosed Nuclei (%),U2OS; [3],11% and 16%
same,Population Tubulin-Different-Phenotype (%),U2OS; [3],47% and 34%
same,Population Apoptotic (%),U2OS; [4],91% and 90%
same,Population Fragmented Nuclei (%),U2OS; [4],14% and 22%
same,Population Healthy Nuclei (%),U2OS; [4],3% and 0%
same,Population Hoechst High Intensity Objects (%),U2OS; [4],2% and 0%
same,Population Mitotic Cells (%),U2OS; [4],8% and 9%
same,Population Normal (%),U2OS; [4],97% and 100%
same,Population Pyknosed Nuclei (%),U2OS; [4],82% and 77%
same,Population Apoptotic (%),U2OS; [5],84% and 94%
same,Population Fragmented Nuclei (%),U2OS; [5],17% and 6%
same,Population Healthy Nuclei (%),U2OS; [5],52% and 77%
same,Population Hoechst High Intensity Objects (%),U2OS; [5],0%
same,Population Membrane Permeable-Phenotype (%),U2OS; [5],12% and 9%
same,Population Mitochondria Different-Phenotype (%),U2OS; [5],27% and 34%
same,Population Mitotic Cells (%),U2OS; [5],15% and 5%
same,Population Normal (%),U2OS; [5],100%
same,Population Pyknosed Nuclei (%),U2OS; [5],30% and 15%
same,Population Tubulin-Different-Phenotype (%),U2OS; [5],24% and 34%
same,Population Apoptotic (%),U2OS; [6],96% and 89%
same,Population Fragmented Nuclei (%),U2OS; [6],10% and 19%
same,Population Healthy Nuclei (%),U2OS; [6],3% and 4%
same,Population Hoechst High Intensity Objects (%),U2OS; [6],0%
same,Population Membrane Permeable-Phenotype (%),U2OS; [6],100% and 85%
same,Population Mitochondria Different-Phenotype (%),U2OS; [6],100% and 71%
same,Population Mitotic Cells (%),U2OS; [6],4% and 10%
same,Population Normal (%),U2OS; [6],100% and 99%
same,Population Pyknosed Nuclei (%),U2OS; [6],86% and 76%
same,Population Tubulin-Different-Phenotype (%),U2OS; [6],100% and 85%
